The source made the active and inactive calls.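 How the source made its calls, unless noted: active means GFP response above 150% of the DMSO level; inconclusive means fewer than 70 events counted for a yeast strain; inactive means the rest.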
Key:
[1] = RPL19A-GFP modulators, yeast TOR pathway, confirmation, cell-based, S. cerevisiae, flow cytometry, cherry picks, mother/daughter gates (AID 2270;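 active means GFP response below 50% of the DMSO control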); conditions: S. cerevisiae RPL19A-GFP strain, 3 h, at 10 µM, stronger effect = lower value, 100 = same GFP as DMSO wells
[2] = LAP4-GFP expression modulators in yeast, confirmation, cell-based, cherry picks, flow cytometry, mother/daughter gates (AID 2271;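 active means GFP response above 150% of the DMSO control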;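 further: ratio of sample to DMSO plate mean so 100% equals DMSO level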); conditions: S. cerevisiae LAP4-GFP strain, 3 h, at 10 µM, stronger effect = higher value, 100 means same as DMSO control
Procedure, shortened: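 Test system: GFP-fusion yeast strain / Amount: 0.2 OD600 cells / Buffer or medium: SC medium / Dosing: 10 µM single dose / Incubation: compound exposure 3 h at 30 °C, end-over-end rotation / Detection: HT flow cytometry, GFP fluorescence channel / Evaluation: median GFP fluorescence as percent of plate-mean DMSO wells / Control set: DMSO-only negative wells, rapamycin 400 ng/mL positive wells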

[3] = modulators of MEP2-GFP levels in yeast, confirmation, S. cerevisiae, flow cytometry GFP, cherry picks (AID 2272;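 active means GFP response above 150% of the DMSO control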;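 further: ratio of well signal to plate DMSO mean so 100% equals DMSO level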); conditions: S. cerevisiae MEP2-GFP strain, 3 h, at 10 µM, stronger effect = higher value
[4] = AGP1-GFP expression modulators, hit retest, confirmation, cell-based, flow cytometry, S. cerevisiae, cherry picks (AID 2273);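 further: median GFP channel fluorescence over the whole cell population gate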; conditions: S. cerevisiae AGP1-GFP strain, 3 h, at 10 µM
[5] = modulators of CIT2-GFP expression in yeast, confirmation, S. cerevisiae, GFP fusion, cherry picks, mother/daughter gates (AID 2274); conditions: S. cerevisiae CIT2-GFP strain, flow cytometry, 3 h, at 10 µM, stronger effect = higher value
[6] = measured here: daughter cell gate
[7] = measured here: mother cell gate
[8] = measured here: daughter cell gate response
[9] = measured here: mother cell gate response

Structure (SMILES)	GFP response vs DMSO [1]	GFP response vs DMSO [1, 6] [%]	GFP response vs DMSO [1, 7] [%]	GFP response relative to DMSO [2]	GFP response relative to DMSO [2, 8] [%]	GFP response relative to DMSO [2, 9] [%]	GFP response vs DMSO [3]	GFP response, % of DMSO [4]	GFP response, % of DMSO [5]	GFP response, % of DMSO [5, 6] [%]	GFP response, % of DMSO [5, 7] [%]
CCn1c2ccccc2c2cc(/C=N/n3cn[nH]c3=S)ccc21	93.6% (inactive)	91.6	93.3	139% (inactive)	128	141	97.2% (inactive)	94.3% (inactive)	87.5% (inactive)	86.9	84.8
CCOC(=O)c1cc(S(=O)(=O)N2CCN(C(=O)OCC)CC2)cn1C	101% (inactive)	99	101	105% (inactive)	100	107	107% (inactive)	95.7% (inactive)	100% (inactive)	99.7	102
CCCc1[nH]nc2c1C(c1cc(OC)cc(OC)c1)C(C#N)=C(N)O2 (stereo not drawn)	101% (inactive)	99.8	101	103% (inactive)	100	106	102% (inactive)	100% (inactive)	95.2% (inactive)	93.2	95.5
Cc1ccc(/C=N\NC(=O)c2cc(OCC(F)(F)F)ccc2OCC(F)(F)F)cc1	100% (inactive)	101	100	91.5% (inactive)	91.2	92.9	94.1% (inactive)	102% (inactive)	105% (inactive)	108	106
O=C(Cn1c(=O)oc2cc(S(=O)(=O)N3CCCC3)ccc21)Nc1ccccc1Br	93.7% (inactive)	92.6	94.3	97.9% (inactive)	97.6	96.1	102% (inactive)	99.9% (inactive)	101% (inactive)	103	102
COc1ccc(Br)cc1/C=C/C(=O)c1ccc(NC(C)=O)cc1	100% (inactive)	98.4	97.7	89.4% (inactive)	89.8	92.3	101% (inactive)	98.6% (inactive)	98.6% (inactive)	101	96
Cn1c(=O)[nH]c(=O)c2c1nc(N1CCCCC1)n2CCOc1ccccc1	99% (inactive)	99.5	100	98.7% (inactive)	100	102	102% (inactive)	104% (inactive)	103% (inactive)	101	103
O=S(=O)(c1ccccc1)N1N=C(c2cccs2)CC1c1ccc(Br)cc1 (stereo not drawn)	98% (inactive)	99.4	98.4	97.9% (inactive)	99.2	97.2	102% (inactive)	98.3% (inactive)	98.3% (inactive)	97.2	97.3
CCOc1ccc(N2C(=O)C(Cl)=C(Nc3ccccc3O)C2=O)cc1	97.4% (inactive)	98	98.1	103% (inactive)	99.3	105	104% (inactive)	96.7% (inactive)	97.8% (inactive)	100	95.6
CCC(=O)N/C(N)=N/c1nc2ccccc2o1	83.5% (inactive)	85.1	84.8	110% (inactive)	106	112	109% (inactive)	96.2% (inactive)	98.3% (inactive)	97.2	99.7
Cc1noc2ncnc(Sc3ccc(Br)cc3)c12	97.2% (inactive)	94.2	94.7	137% (inactive)	133	135	103% (inactive)	98.8% (inactive)	108% (inactive)	106	105
Cc1sc(NC(=O)c2ccco2)nc1-c1ccccc1	93.8% (inactive)	92.2	93.6	111% (inactive)	105	113	102% (inactive)	89.5% (inactive)	102% (inactive)	98.1	101
Cc1nnc(NC(=O)c2ccc(S(=O)(=O)N(C)Cc3ccccc3)cc2)o1	98.4% (inactive)	98.1	98.2	101% (inactive)	99.2	101	102% (inactive)	91.2% (inactive)	103% (inactive)	101	102
CCOC(=O)C1C(=O)C=C(c2ccc(C)cc2)CC1c1ccco1 (stereo not drawn)	99.9% (inactive)	97.8	101	109% (inactive)	103	112	102% (inactive)	102% (inactive)	95.2% (inactive)	91.5	96.6
Cc1nc2c(-c3ccc(F)cc3)cnn2c(N)c1-c1ccccc1	99.6% (inactive)	97.9	98.8	101% (inactive)	97.5	100	103% (inactive)	96.7% (inactive)	103% (inactive)	101	104
C=CCNC(=S)N/N=C(\C)c1cccc(OC)c1	100% (inactive)	102	101	98.8% (inactive)	99.3	97.5	99.5% (inactive)	95.2% (inactive)	96.4% (inactive)	96.4	93.3
Cc1nnc(N2C(=O)c3cccc4cccc(c34)C2=O)s1	94.9% (inactive)	93.3	94.4	96.5% (inactive)	94.4	96.4	106% (inactive)	100% (inactive)	101% (inactive)	101	102

Structure (SMILES)	GFP response vs DMSO [1]	GFP response vs DMSO [1, 6] [%]	GFP response vs DMSO [1, 7] [%]	GFP response relative to DMSO [2]	GFP response relative to DMSO [2, 8] [%]	GFP response relative to DMSO [2, 9] [%]	GFP response vs DMSO [3]	GFP response, % of DMSO [4]	GFP response, % of DMSO [5]	GFP response, % of DMSO [5, 6] [%]	GFP response, % of DMSO [5, 7] [%]
O=C(NCC(c1ccc(F)cc1)N1CCOCC1)c1cc(F)c(F)c(F)c1F (stereo not drawn)	100% (inactive)	99.6	101	102% (inactive)	102	102	101% (inactive)	102% (inactive)	102% (inactive)	101	101
O=[N+]([O-])c1cccc(-c2ccc(/C=N/Nc3nc(N4CCCCC4)nc(N4CCCCC4)n3)o2)c1	96.8% (inactive)	94.3	98.2	118% (inactive)	114	123	108% (inactive)	105% (inactive)	101% (inactive)	95.2	102
Cc1cc(N2CCC(C)CC2)n2nc(C)c(-c3ccccc3)c2n1	101% (inactive)	101	101	97.7% (inactive)	93.6	97.5	104% (inactive)	98.4% (inactive)	101% (inactive)	102	99.1
N#C/C(=C\c1c(N2CCN(c3ccccc3)CC2)nc2ccccn2c1=O)C(N)=O	104% (inactive)	99.1	99.3	97% (inactive)	97.5	98.4	105% (inactive)	106% (inactive)	98.8% (inactive)	99.2	88.2
COc1cc(C2CC(c3cccnc3)=NN2c2ccc(F)cc2)cc(OC)c1OC (stereo not drawn)	98.2% (inactive)	98.4	95.2	95.3% (inactive)	94.4	95.4	101% (inactive)	102% (inactive)	98.6% (inactive)	97.6	96
O=C1CC(SCCO)C(=O)N1c1ccc(Oc2ccccc2)cc1 (stereo not drawn)	99.7% (inactive)	98.7	101	103% (inactive)	105	104	104% (inactive)	103% (inactive)	104% (inactive)	101	106
O=S(=O)(c1ccc(C2CCCCC2)cc1)N1CCOCC1	92.4% (inactive)	92.7	90.1	102% (inactive)	97.5	105	105% (inactive)	102% (inactive)	100% (inactive)	93.8	101
COc1cc(NC(=O)C(C)C)ccc1NC(=O)c1cc2ccccc2o1	102% (inactive)	99.8	103	92.6% (inactive)	92.5	94.2	102% (inactive)	97.8% (inactive)	103% (inactive)	101	104
Cc1cc(C(=O)Nc2nc(-c3ccccn3)cs2)ccc1[N+](=O)[O-]	104% (inactive)	107	97.2	158% (active)	149	155	107% (inactive)	84.3% (inactive)	105% (inactive)	110	99.3
Cc1nnc(NC(=O)c2nc(S(=O)(=O)Cc3ccccc3C)ncc2Cl)s1	97.1% (inactive)	96.4	94.4	98.9% (inactive)	99	97.4	99.3% (inactive)	98.2% (inactive)	97.2% (inactive)	97.6	96
O=C(OC(c1ccc(NS(=O)(=O)c2ccccc2)cc1)(C(F)(F)F)C(F)(F)F)c1ccccc1	100% (inactive)	101	100	94.9% (inactive)	95.1	95.1	110% (inactive)	104% (inactive)	92.2% (inactive)	95.2	91.8
COC(=O)c1ccc(/C=C/C(=O)c2cccc(OC)c2)cc1	104% (inactive)	102	103	117% (inactive)	112	116	105% (inactive)	101% (inactive)	103% (inactive)	101	102
O=[N+]([O-])c1ccc(N=Nc2c(Cl)cc(O)cc2Cl)cc1	91.9% (inactive)	84.8	85.2	252% (active)	150	230	112% (inactive)	91.4% (inactive)	96.4% (inactive)	96.4	82.8
COC(=O)c1ccc(/C=C/C(=O)c2ccc(OC)cc2)cc1	99.9% (inactive)	97.8	101	114% (inactive)	108	111	104% (inactive)	94.9% (inactive)	99.3% (inactive)	100	99.1
Oc1ccc(-c2nc3ccccn3c2NCc2ccco2)cc1	96.8% (inactive)	98.4	97.1	101% (inactive)	99.2	99.3	102% (inactive)	96.2% (inactive)	103% (inactive)	105	101
O=C1C2C3C=CC(CNS(=O)(=O)c4ccccc4)(O3)C2C(=O)N1c1ccc(Cl)cc1 (stereo not drawn)	102% (inactive)	103	102	110% (inactive)	109	109	114% (inactive)	99.7% (inactive)	111% (inactive)	113	108

From PubChem BioAssay
